Experimental data from paper PMC4659352 (Molecular cancer therapeutics, 2014).
*1 amine or outer side, *2 acyl side, *3 side chain or, on linkers, in order; H or OH if unused. Where a SMILES comes first, the peptide text is derived from it. [ ]: non-standard residue; d: D form. γGlu = O=C(O)[C@H](CCC(=O)[*:2])N[*:1]

Columns and labels:
[1] = system: primary and metastatic tumor models; details: intratumoral or systemic injection; ref [22], [23]; cited from earlier work
LNCaP xenografts = assay: LNCaP subcutaneous xenograft therapy study; format: in vivo, mouse
CWR22Rv1 xenografts = assay: CWR22Rv1 subcutaneous xenograft therapy study; format: in vivo, mouse; details: 7 mg/kg tail vein at days 0, 3, 6, 9
PSMA = PSMA (Homo sapiens, UniProt Q04609); assay: Protease digestion with purified recombinant PSMA monitored by MALDI-TOF; format: biochemical
Sequence of PSMA (Q04609 whole entry): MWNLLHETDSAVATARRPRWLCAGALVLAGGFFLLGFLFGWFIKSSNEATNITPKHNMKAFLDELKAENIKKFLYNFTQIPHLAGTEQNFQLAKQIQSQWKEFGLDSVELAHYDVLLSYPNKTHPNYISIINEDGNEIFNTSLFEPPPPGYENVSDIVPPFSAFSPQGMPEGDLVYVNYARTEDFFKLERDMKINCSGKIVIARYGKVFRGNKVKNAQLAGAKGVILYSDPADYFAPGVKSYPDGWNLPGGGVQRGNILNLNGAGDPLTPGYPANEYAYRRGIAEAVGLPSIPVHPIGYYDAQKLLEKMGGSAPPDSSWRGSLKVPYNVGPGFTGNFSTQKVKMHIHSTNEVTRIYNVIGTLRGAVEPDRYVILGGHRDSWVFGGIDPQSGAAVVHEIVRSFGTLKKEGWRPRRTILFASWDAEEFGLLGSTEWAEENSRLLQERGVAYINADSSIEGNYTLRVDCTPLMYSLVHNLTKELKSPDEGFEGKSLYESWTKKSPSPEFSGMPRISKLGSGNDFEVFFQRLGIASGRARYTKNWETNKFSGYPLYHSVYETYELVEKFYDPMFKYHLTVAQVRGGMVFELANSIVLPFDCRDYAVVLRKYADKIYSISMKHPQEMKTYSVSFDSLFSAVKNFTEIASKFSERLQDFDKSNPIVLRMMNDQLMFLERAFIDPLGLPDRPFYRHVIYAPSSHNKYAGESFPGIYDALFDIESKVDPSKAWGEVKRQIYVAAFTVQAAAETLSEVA

PC3 xenografts = details: PC3 (PSA-, PSMA-) xenograft, 7 mg/kg tail vein at days 0, 3, 6, 9
[2] = Solubility of the propeptides at dosing; format: physicochemical; details: dissolved in DMSO and diluted in sterile PBS, 5% v/v DMSO
healthy nude mice = assay: Toxicity study in healthy nude mice; format: in vivo, mouse
PC3 = assay: MTT cell viability assay, PC3; format: cell-based, human; details: PSMA-null PC3, standard culture conditions with 10% fetal bovine serum, 72 hours
How it was run: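 PC3 cells (about 3,000 per well) were kept in RPMI-1640 with 10% FBS, 1% pen/strep and 2 mmol/L L-glutamine at 37°C and 5% CO2. They were exposed to a concentration range of test compound for 72 hours. Viability was read by MTT, and IC50 was calculated.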

human red blood cells = assay: Hemolysis assay with washed human red blood cells; format: cell-based; details: 1 µmol/L peptide, 2% v/v human RBC, 1 hour, 37°C
How it was run: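 Test compound was dissolved in DMSO and diluted in 1× PBS to 100, 10 and 1 µmol/L. It was incubated with washed human RBCs (2% v/v) for 1 hour at 37°C. RBCs in PBS alone served as zero lysis and 1% Triton X-100 as 100% lysis. Cells were pelleted and supernatant absorbance read at 540 nm, in triplicate.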

PSA = PSA substrate sequence used in PSA1 and PSA2; ref [27]; cited from earlier work
[3] = 7 mg/kg tail vein at days 0, 3, 6, 9

CC(C)C[C@H](NC(=O)[C@H](CC(C)C)NC(=O)[C@@H](CCCCN)NC(=O)[C@H](CC(C)C)NC(=O)[C@H](CC(C)C)NC(=O)[C@H](CCCCN)NC(=O)[C@@H](CCCCN)NC(=O)[C@@H](CC(C)C)NC(=O)[C@H](CC(C)C)NC(=O)[C@@H](CCCCN)NC(=O)[C@H](CCCCN)NC(=O)[C@H](CC(C)C)NC(=O)[C@@H](CC(C)C)NC(=O)[C@H](CCCCN)NC(=O)[C@@H](N)CC(C)C)C(N)=O [KLL, reference compound] (H-LK[dL]LK[dK]L[dL][dK]KLL[dK]LL-NH2)
effect on tumor growth [1]: inhibit the growth of primary and metastatic tumor models | tumor growth compared with the saline control at day 9 (LNCaP xenografts; [3]): Inhibition of tumor growth | tumor volume by day 28 relative to the γE-KLL arm (CWR22Rv1 xenografts): double the volume of the γE-KLL–treated arm

CC(C)C[C@H](NC(=O)[C@H](CC(C)C)NC(=O)[C@@H](CCCCN)NC(=O)[C@H](CC(C)C)NC(=O)[C@H](CC(C)C)NC(=O)[C@H](CCCCN)NC(=O)[C@@H](CCCCN)NC(=O)[C@@H](CC(C)C)NC(=O)[C@H](CC(C)C)NC(=O)[C@@H](CCCCN)NC(=O)[C@H](CCCCN)NC(=O)[C@H](CC(C)C)NC(=O)[C@@H](CC(C)C)NC(=O)[C@H](CCCCN)NC(=O)[C@@H](N)CC(C)C)C(=O)N[C@@H](CCC(=O)N[C@@H](CCC(=O)N[C@@H](CCC(=O)N[C@@H](CCC(=O)N[C@@H](CCC(=O)N[C@@H](CCC(=O)N[C@@H](CCC(=O)O)C(=O)O)C(=O)O)C(=O)O)C(=O)O)C(=O)O)C(=O)O)C(=O)O [γE-KLL] (H-LK[dL]LK[dK]L[dL][dK]KLL[dK]LL[γGlu][γGlu][γGlu][γGlu][γGlu][γGlu]E-OH; N-terminus assumed)
cleavage of the γ-linked glutamic acid inhibitory domain by PSMA (PSMA; 50 µg peptide, 5 µg PSMA, 4 hours, 37°C, pH 7.8, MALDI-TOF): Cleavage of γ-linked glutamic acid residues from the peptide sequence by PSMA was detected | degradation by PSMA in the presence of EDTA (PSMA; PSMA with EDTA in the buffer, MALDI-TOF): no degradation | Treated tumor/Control tumor (T/C) ratio at day 28 (LNCaP xenografts; [3]): 0.3 | tumor growth compared with the saline control at day 9 (LNCaP xenografts; [3]): Inhibition of tumor growth | tumor volume at day 28 (LNCaP xenografts; 7 mg/kg tail vein at days 0, 3, 6, 9, n = 10 mice): 220.3 ± 44.6 mm^3 | therapeutic effect in PC3 tumors (PC3 xenografts): No therapeutic effect | Treated tumor/Control tumor (T/C) ratio at day 28 (CWR22Rv1 xenografts): 0.3 | dose above which solubility issues became apparent [2]: above 10 mg/kg | toxicity in healthy nude mice (healthy nude mice): nontoxic | toxicity in PC3 (PC3): no toxicity

H-DDDDDDDLKLLKKLLKKLLKLL-NH2 [D7-KLL-NH2]
hemolysis at 1 µmol/L (human red blood cells): little hemolytic activity

H-LKLLKKLLKKLLKLLDDDDDDD-OH [KLL-D7-OH]
hemolysis at 1 µmol/L (human red blood cells): minimal hemolysis

SSKLQ [SSLQ, serine–serine–lysine–leucine–glutamine]
kcat/km (PSA): 23.6 s^−1 (mol/L)^−1
